Compounds with a hit are over-represented: about 5.1% of the library has one in this group of screens.
STAT1 activator = STAT1 signaling activation; NIH 3T3 STAT1-luciferase reporter, IFN-gamma, luminescence; 100% = IFN-gamma alone, no compound; activation (% of control), % at 5.5 µM; 200,000 compounds, 2.6% hits;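 active = activation above the screen-wide mean activation plus 3 SD, cut at about 130% in these data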
STAT3 activator = STAT3 signaling activation; U3A cells, IL-6 STAT3-luciferase reporter, luminescence; 100% = signal with IL-6 EC80 alone; activation (% of control), % at 5.6 µM; 190,000 compounds, 0.91% hits; AID 871;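 active = activation above the screen-wide mean of compound activation plus 3 SD, cut at about 130% in these data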
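Material: human U3A cells carrying STAT3-luciferase construct. Measured by: reporter luminescence signal. Timing: compound 1 h, then IL-6 6 h at 37 °C.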
STAT1 blocker = reduces IFN-gamma driven STAT1 reporter signal | NIH 3T3 STAT1-luciferase reporter, luminescence | inhibition, % at 5.5 µM | 200,000 compounds, 0.35% hits | AID 920;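 active = inhibition above a set limit, the mean inhibition across all tested compounds plus 3 SD, cut at about 34% in these data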
NF-kB expr up = NF-kB expression increase, human neuronal cells. NF-kB reporter expression; stronger effect = higher value. fold change at 12.5 µM. 190,000 compounds, 1.6% hits. AID 1239; in the data active = fold change above about 3.3
STAT3 inh = STAT3 signaling inhibition; U3A cells, IL-6 STAT3-luciferase reporter, luminescence; host cell line lacks STAT1; inhibition, % at 5.5 µM; 190,000 compounds, 0.89% hits;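 active = inhibition above the mean inhibition across all screened compounds plus 3 SD, cut at about 44% in these data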
APP 5'UTR act = APP 5'UTR luciferase reporter activation | SH-SY5Y APP 5'UTR luciferase reporter, luminescence; zero percent = DMSO vehicle wells | activation, % at 2 µM | 190,000 compounds, 1% hits | AID 1276;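 active = activation above a set limit, based on mean plus 3 SD of controls, cut at about 140% in these data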
A number is an active result; n = inactive; x = not tested or not shown; ! = a repeat was not active.

SMILES	STAT1 activator	STAT3 activator	STAT1 blocker	NF-kB expr up	STAT3 inh	APP 5'UTR act
CC1CC(C)CN(c2ccc([N+](=O)[O-])nc2)C1 (stereo not given)	n	n	n	x	n	n
Cc1ccc(/C=C2\Sc3ccccc3C2=O)s1	n	n	n	5.52	n	n
N#CCn1cnc2sc(-c3ccccc3)cc2c1=O	n	n	n	n	n	n
c1ccc(Nc2nc(-c3cccs3)cs2)nc1	136	n	n	9.6	n	181
Cc1ccc(C)c(C(=O)CCC(=O)NCc2ccc(Cl)cc2)c1	n	n	n	n	n	n
COc1ccc(C(=O)CN2CCN(S(=O)(=O)c3cccc([N+](=O)[O-])c3)CC2)cc1	n	n	n	n	n	n
O=C(NNC(=S)NC(=O)C12CC3CC(CC(C3)C1)C2)c1ccncc1	n	n	n	n	n	n
O=S(=O)(c1ccc(Cl)cc1)N1CCC(O)(CN2CCN(Cc3ccccc3)CC2)CC1	n	n	n	n	n	n
C=CC[n+]1c(-c2ccc(OC)cc2)csc1NNC(=O)Nc1ccccc1	n	n	n	n	n	n
NS(=O)(=O)c1ccc(N/C=C\C(=O)c2ccc3ccccc3c2)cc1	n	n	n	n	n	n
Cc1ccc(NC(=O)c2cc(C)on2)cc1	130	n	n	3.3	n	n
CC(=O)Nc1cccc(-c2cn3ccccc3n2)c1	n	n	n	n	n	n
CCCCOc1ccc(C2NC(=O)NC(C)=C2C(C)=O)cc1OCC (stereo not given)	n	n	n	n	n	n
C=CCn1c(COc2cc(C)ccc2C(C)C)nnc1SCC(=O)c1c(N)n(C)c(=O)n(C)c1=O	n	n	n	n	n	n
CCCCN1CCc2c([nH]c3ccccc23)C1=O	137	n	n	n	n	n
CC1CCCC(C)N1CC(O)COc1c(F)cc(Br)cc1F (stereo not given)	n	n	n	n	n	n
C/C(=N/NC(=O)c1ccoc1C)c1ccc(NC(=O)c2ccncc2)cc1	143	n	n	n	n	n
CS/C(N)=N/N=C/c1ccc([N+](=O)[O-])cc1	131	n	n	n	n	n
O=c1c2cc(-c3ccccc3)sc2ncn1-n1cccc1	129.1	n	n	n	n	n
COc1cccc(/C=C2\N=C(C3CCCCC3)OC2=O)c1OC	n	n	n	n	n	n
O=C1[C@@H]2Cc3c([nH]c4ccccc34)[C@@H](c3ccccc3)N2C(=O)[C@@H]2Cc3c([nH]c4ccccc34)[C@@H](c3ccccc3)N12	n	137	n	n	n	n
COC(=O)c1ccccc1NC(=O)Nc1ccc(Br)cn1	n	n	n	n	n	n
CCCOc1cccc(NC(=O)OC2CCN(C)CC2)c1	n	n	n	n	n	n
CCOc1ccc(NC(=O)c2nn(-c3ccc(OC)cc3OC)c(=O)c3ccccc23)cc1	n	n	n	n	n	n
CC(=O)Cn1cnc2sc(-c3ccccc3)cc2c1=O	144.8	n	n	3.74	n	n
SMILES	STAT1 activator	STAT3 activator	STAT1 blocker	NF-kB expr up	STAT3 inh	APP 5'UTR act
O=C(Nc1cccc(F)c1)c1cccc(S(=O)(=O)N2CCOCC2)c1	n	n	n	n	n	n
COc1ccc(OCc2cccc(C(=O)Nc3cc(C)on3)c2)cc1	n	n	58	n	69	n
COc1ccc(/C=N/Nc2ccc([N+](=O)[O-])cc2S(=O)(=O)N2CCN(C)CC2)cc1	n	n	n	5.5	n	x
COCCn1c(C)cc(C2=NNC(=Nc3ccc(OC)cc3)SC2)c1C	n	n	n	n	n	n
CCc1ccc2oc(-c3cc(N)ccc3O)nc2c1	n	n	n	4.02	n	186.9
Cc1csc2ncc(C(=O)Nc3ccccc3Cl)c(=O)n12	131.3	x	n	n	x	n
COC(=O)c1ccc(C(=O)OC)c(NC(=S)N2CCOCC2)c1	n	n	n	n	n	n
COc1ccc(N(C(C)C(=O)N/N=C/c2cccnc2)S(C)(=O)=O)cc1 (stereo not given)	n	n	n	n	n	n
O=C(Nc1ccc([N+](=O)[O-])cc1)C(Cc1ccccc1)N1C(=O)c2cccc3cccc(c23)C1=O (stereo not given)	n	135	n	n	n	n
O=C(Nc1nc2ccccc2[nH]1)c1ccccc1	n	n	n	n	n	214.2
CS(=O)(=O)c1ccc(C(=O)N2CCN(Cc3ccccc3)CC2)cc1	n	n	n	n	n	n
O=C(c1ccc(Cl)cc1)c1coc2ccc(O)cc12	n	n	n	8.77	n	n
O=C(COC(=O)c1ccc2c(c1)OCO2)Nc1nc(-c2ccccc2)cs1	n	n	n	x	n	n
Cc1nc(N)sc1-c1csc(N(C)c2ccc(O)cc2)n1	n	n	n	n	n	n
Cc1csc2ncc(C(=O)NCc3ccco3)c(=O)n12	n	n	n	n	n	n
O=c1oc2ccccc2cc1-c1cn2ccccc2n1	n	n	81.4	n	95.6	n
CC(C)c1cc(C(=O)NCCc2ccccc2)no1	133	n	n	n	n	n
O=C(CNS(=O)(=O)c1cccc(Cl)c1)Nc1ccc(-c2nc3ccccc3s2)cc1	145.2	n	n	n	n	n
COc1ccc2c(c1OC)C(=O)N1c3ccccc3COC21 (stereo not given)	147.7	n	n	4.4	n	n
CCC1(C)N=C(c2ccc3c(c2)OCO3)CC(c2ccccc2O)N1 (stereo not given)	n	144	n	n	n	n
Brc1ccccc1C1CC(c2ccccc2)=Nc2ccccc2N1 (stereo not given)	135	n	n	n	n	149
COc1cccc(N/C=C/c2onc(C)c2[N+](=O)[O-])c1	143.7	n	n	n	n	145.5
Cc1ccc(SCC(=O)Nc2nccs2)cc1	n	n	n	n	n	n
Cc1cc(C(=O)COc2cccnc2[N+](=O)[O-])c(C)n1Cc1cccs1	n	n	n	n	n	n
COc1ccc2c(c1)[nH]c1c(N3CCN(Cc4ccc5c(c4)OCO5)CC3)ncnc12	n	n	n	n	77	n
CC1=CC(=C2C(=O)c3ccccc3C2=O)C=C(C)O1	n	n	n	n	n	n
CNC(=O)c1ccsc1NC(=O)c1ccc2c(c1)CCCC2	131	n	n	n	n	n
O=C(NNc1ccnc2cc(Cl)ccc12)C1CCCCC1	n	n	35.9	n	76.5	n
COc1ccc(/C=N/N=C(\N)c2nonc2N)cc1OC	141.1	n	n	n	n	n
Cc1ccc(NC(=O)n2ccc(-c3ccc(-n4ccnc4)cc3)n2)cc1	135	n	n	n	n	n
